How the values were obtained:
[1] = Selectivity index, ratio of IC50 for human BEAS2B cells to IC50 for human NCI-H1299 cells; assay type: toxicity; conditions: BEAS2B cells and NCI-H1299 cells, read-out: Ratio IC50
HCT-116 [2] = test: Antiproliferative activity against human HCT116 cells after 48 hrs by MTS assay; assay type: functional, cell-based; conditions: HCT-116, 48 h
Procedure, shortened: (§1)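 Cells kept in RPMI 1640 with 9% FBS at 37°C, 5% CO2. 5000 cells/well seeded, left 12 h, then exposed to a range of compound concentrations or DMSO (negative control) for 48 h. MTS added, 3 h at 37°C, absorbance read at 490 nm. IC50 ± SD.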

Pyruvate kinase PKM [3] = molecular target: T1, Pyruvate kinase PKM (Homo sapiens, UniProt P14618); test: Inhibition of recombinant human N-terminal His-tagged PKM2 expressed in Escherichia coli BL21 preincubated for 15 mins followed by PEP/NADH addition measured at 30 secs interval for 3 to 6 mins by fluorescent PK-LDH assay
Procedure, shortened: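 Human PKM2 with an N-terminal His tag, expressed in E. coli BL21 and Ni-agarose purified. Enzyme and compound preincubated 15 min in 50 mM Tris–HCl pH 7.5, 10 mM KCl, 5 mM MgCl2. NADH fluorescence read kinetically every 30 s for 3–6 min. IC50.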

NCI-H1299 [4] = test: Antiproliferative activity against human NCI-H1299 cells after 48 hrs by MTS assay; assay type: functional, cell-based; conditions: NCI-H1299, 48 h; procedure, shortened: as §1
BEAS-2B = test: Cytotoxicity against human BEAS2B cells assessed as reduction in cell viability after 48 hrs by MTS assay; assay type: cell-based; procedure, shortened: as §1
HeLa [5] = test: Antiproliferative activity against human HeLa cells after 48 hrs by MTS assay; assay type: functional, cell-based; procedure, shortened: as §1
Homo sapiens [6] = species on record: Homo sapiens; test: Selectivity ratio of IC50 for recombinant human N-terminal His-tagged PKM1 expressed in Escherichia coli BL21 to IC50 for recombinant human N-terminal His-tagged PKM2 expressed in Escherichia coli BL21
Homo sapiens [7] = species on record: Homo sapiens; test: Selectivity ratio of IC50 for recombinant human N-terminal His-tagged PKL expressed in Escherichia coli to IC50 for recombinant human N-terminal His-tagged PKM2 expressed in Escherichia coli BL21
Pyruvate kinase PKM [8] = molecular target: T1, Pyruvate kinase PKM; test: Inhibition of recombinant human N-terminal His-tagged PKM1 expressed in Escherichia coli BL21 preincubated for 15 mins followed by PEP/NADH addition measured at 30 secs interval for 3 to 6 mins by fluorescent PK-LDH assay
Procedure, shortened: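 Human PKM1 with an N-terminal His tag, expressed in E. coli BL21 and Ni-agarose purified. Activity measured by PK–LDH coupling, with pyruvate formation tracked as NADH depletion by fluorescence in kinetic mode. IC50.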
Target sequence in this assay (P14618 whole entry): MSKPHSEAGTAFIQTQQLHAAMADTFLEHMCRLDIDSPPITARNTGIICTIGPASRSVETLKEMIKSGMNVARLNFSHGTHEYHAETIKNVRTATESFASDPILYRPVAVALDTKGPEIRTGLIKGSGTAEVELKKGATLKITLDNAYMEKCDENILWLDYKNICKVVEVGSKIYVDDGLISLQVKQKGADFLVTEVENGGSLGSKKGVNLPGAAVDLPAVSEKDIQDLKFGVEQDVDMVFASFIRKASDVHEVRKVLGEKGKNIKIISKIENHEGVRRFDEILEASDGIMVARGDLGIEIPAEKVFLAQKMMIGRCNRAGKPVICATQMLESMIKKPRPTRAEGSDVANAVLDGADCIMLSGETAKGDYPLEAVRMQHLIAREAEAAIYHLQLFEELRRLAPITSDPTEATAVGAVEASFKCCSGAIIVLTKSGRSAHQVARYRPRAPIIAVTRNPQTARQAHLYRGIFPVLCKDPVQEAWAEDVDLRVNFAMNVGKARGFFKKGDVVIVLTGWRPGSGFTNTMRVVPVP

HCT-116 [9] = test: Antiproliferative activity against human HCT116 cells assessed as cell viability at 0.156 uM after 48 hrs by MTS assay relative to control; assay type: functional; conditions: HCT-116, 48 h, read-out: Activity
HCT-116 [10] = test: Antiproliferative activity against human HCT116 cells assessed as cell viability at 0.625 uM after 48 hrs by MTS assay relative to control; assay type: functional; conditions: HCT-116, 48 h, read-out: Activity
HeLa [11] = test: Antiproliferative activity against human HeLa cells assessed as cell viability at 0.313 uM after 48 hrs by MTS assay relative to control; assay type: functional; conditions: read-out: Activity
NCI-H1299 [12] = test: Antiproliferative activity against human NCI-H1299 cells after 48 hrs in presence of PKM2 activator FBP by MTS assay; assay type: functional, cell-based; conditions: NCI-H1299, 48 h
Procedure, shortened: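 H1299 cells in RPMI 1640 with 9% FBS at 37°C, 5% CO2. 5000 cells/well, 12 h attachment, then 48 h treatment at graded concentrations with FBP (100 µM) added. MTS read-out (3 h, 37°C, A490). IC50 ± SD.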

HeLa [13] = test: Antiproliferative activity against human HeLa cells assessed as cell viability at 0.078 uM after 48 hrs by MTS assay relative to control; assay type: functional; conditions: read-out: Activity
HeLa [14] = test: Antiproliferative activity against human HeLa cells assessed as cell viability at 0.156 uM after 48 hrs by MTS assay relative to control; assay type: functional; conditions: read-out: Activity
HCT-116 [15] = test: Antiproliferative activity against human HCT116 cells assessed as cell viability at 0.313 uM after 48 hrs by MTS assay relative to control; assay type: functional; conditions: HCT-116, 48 h, read-out: Activity
HeLa [16] = test: Antiproliferative activity against human HeLa cells assessed as cell viability at 0.625 uM after 48 hrs by MTS assay relative to control; assay type: functional; conditions: read-out: Activity
Pyruvate kinase PKLR = Pyruvate kinase PKLR (Homo sapiens, UniProt P30613); test: Inhibition of recombinant human N-terminal His-tagged PKL expressed in Escherichia coli preincubated for 15 mins followed by PEP/NADH addition measured at 30 secs interval for 3 to 6 mins by fluorescent PK-LDH assay
HCT-116 [17] = test: Antiproliferative activity against human HCT116 cells assessed as cell viability at 0.078 uM after 48 hrs by MTS assay relative to control; assay type: functional; conditions: HCT-116, 48 h, read-out: Activity

Chain of Pyruvate kinase PKLR (P30613 whole entry): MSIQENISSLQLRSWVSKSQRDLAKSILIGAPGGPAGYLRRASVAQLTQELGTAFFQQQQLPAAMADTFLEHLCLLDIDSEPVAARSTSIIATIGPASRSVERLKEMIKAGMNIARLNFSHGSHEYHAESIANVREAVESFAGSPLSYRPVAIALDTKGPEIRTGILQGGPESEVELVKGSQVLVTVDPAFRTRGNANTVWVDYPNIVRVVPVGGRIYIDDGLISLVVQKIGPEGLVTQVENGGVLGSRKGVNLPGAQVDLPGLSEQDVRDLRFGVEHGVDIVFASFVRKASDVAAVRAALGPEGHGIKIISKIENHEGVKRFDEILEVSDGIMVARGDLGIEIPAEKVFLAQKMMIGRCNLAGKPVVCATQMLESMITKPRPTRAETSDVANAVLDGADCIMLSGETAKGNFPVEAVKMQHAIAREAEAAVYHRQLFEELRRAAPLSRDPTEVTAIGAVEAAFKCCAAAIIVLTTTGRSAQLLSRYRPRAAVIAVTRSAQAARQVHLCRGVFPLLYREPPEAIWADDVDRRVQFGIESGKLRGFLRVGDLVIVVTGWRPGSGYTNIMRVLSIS

Structure (SMILES) | IC50 (HCT-116 [2]) [µM] | IC50 (Pyruvate kinase PKM [3]) [µM] | IC50 (NCI-H1299 [4]) [µM] | IC50 (HeLa [5]) [µM] | further results
O=C1C=C(CSC(=S)N2CCCCC2)C(=O)c2ccccc21 | 2.37 | 1.74 | 2.06 | 0.92 | selectivity ratio [1]: 9.4; IC50 (BEAS-2B): 19.3 µM
CC(C)=CC[C@@H](O)C1=CC(=O)c2c(O)ccc(O)c2C1=O [SHIKONIN] | 1.84 | – | 1.88 | 2.45 | selectivity ratio [1]: 2.9; Ratio IC50 (Homo sapiens [6]): 1.5; IC50 (BEAS-2B): 5.36 µM; Ratio IC50 (Homo sapiens [7]): 4.5
CC1=C(SC(=S)N2CCCCC2)C(=O)c2ccccc2C1=O | 3.55 | 4.93 | 10.2 | 1.29 | –
CC1=C(CSC(=S)NN2CCN(C)CC2)C(=O)c2ccccc2C1=O | 2 | > 20 | > 20 | 3.92 | –
CC1=C(CSC(=S)NCc2cccnc2)C(=O)c2ccccc2C1=O | 0.18 | > 20 | 1.08 | 0.38 | –
CC(=O)N1CCN(C(=S)SC2=C(C)C(=O)c3ccccc3C2=O)CC1 | 4.95 | > 20 | 6.61 | 10.6 | –
CC1=C(CSC(=S)N(C)C2CCCCC2)C(=O)c2ccccc2C1=O | 10.6 | 5.08 | 11.3 | 13.6 | –
CC1=C(CSC(=S)N2CCCCC2)C(=O)c2ccccc2C1=O | 0.18 | – | 1.56 | 0.29 | IC50 (Pyruvate kinase PKM [8]): 16.7 µM; viability at 0.156 µM (HCT-116 [9]): 62.3%; viability at 0.625 µM (HCT-116 [10]): 6.9%; selectivity ratio [1]: 11.8; viability at 0.313 µM (HeLa [11]): 21.1%; inhibition (Pyruvate kinase PKM [3]): Dose-dependent effect; Ratio IC50 (Homo sapiens [6]): 5.7; IC50 (NCI-H1299 [12]): 2.01 µM; viability at 0.078 µM (HeLa [13]): 99%; viability at 0.156 µM (HeLa [14]): 95.8%; IC50 (BEAS-2B): 18.5 µM; viability at 0.313 µM (HCT-116 [15]): 20.7%; viability at 0.625 µM (HeLa [16]): 4.8%; IC50 (Pyruvate kinase PKLR): 8.2 µM; Ratio IC50 (Homo sapiens [7]): 2.8; viability at 0.078 µM (HCT-116 [17]): 92.5%
CC1=C(CSC(=S)N2CCSC2)C(=O)c2ccccc2C1=O | 1.75 | 5.28 | 3.28 | 1.96 | –
CCN(CC)C(=S)SCC1=C(C)C(=O)c2ccccc2C1=O | 0.41 | 8.78 | 0.89 | 0.39 | selectivity ratio [1]: 17; IC50 (NCI-H1299 [12]): 1.58 µM; IC50 (BEAS-2B): 15.1 µM
CC1=C(CSC(=S)NCc2ccccn2)C(=O)c2ccccc2C1=O | 5.42 | > 20 | 4.49 | 6.77 | –
O=C1C=C(CSC(=S)N2CCOCC2)C(=O)c2ccccc21 | 3.68 | 4.23 | 5.69 | 2.39 | –
CCN(CC)CCNC(=S)SCC1=C(C)C(=O)c2ccccc2C1=O | 3.37 | > 20 | 3.97 | 5.78 | –
CC1=C(CSC(=S)N2CCN(C(C)C)CC2)C(=O)c2ccccc2C1=O | 1.97 | > 20 | 4.06 | 2.19 | –
CCCN(CCC)C(=S)SCC1=C(C)C(=O)c2ccccc2C1=O | 6 | 6.79 | 4.23 | 12.1 | –
CC1=C(SC(=S)N2CCOCC2)C(=O)c2ccccc2C1=O | 2.28 | 8.5 | 3.27 | 2.14 | –
CCN(CC)C(=S)SCC1=CC(=O)c2ccccc2C1=O | 1.82 | 2.58 | 1.9 | 0.51 | –

Reference: ChEMBL document CHEMBL4118079, “Discovery of novel naphthoquinone derivatives as inhibitors of the tumor cell specific M2 isoform of pyruvate kinase” (Eur J Med Chem, 2017)
